Results taken from paper PMC3065953 (Inorganic chemistry, 2011).
Read-outs that look alike come from different tables or passages of the source.

Key:
[1] = cited from earlier work; for peak potential: in water / aqueous media; for Ep, V vs. Ag/AgCl (peak reduction potential): value in parentheses, aqueous solution
[2] = Cyclic voltammetry in DMF; type: physicochemical; conditions: for Ep, V vs. Ag/AgCl (peak reduction potential): DMF, 0.1 M (n-Bu4N)PF6, scan rate 100 mV/s; for reduction peak potential: vs. Ag/AgCl, in DMF
[3] = system: human lung carcinoma (A549) cells; test: MTT cytotoxicity assay in A549 cells; type: cell-based; conditions: 72-h exposure, mean ± SD of at least three experiments
In short: (§1)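 Cells kept in DMEM/10% FBS/1% penicillin-streptomycin at 37 °C, 5% CO2. Seeded 1500 (A549) or 2500 (MRC-5) cells/well, 24 h, then 72 h in fresh medium with graded Pt concentrations. Pt(IV) complexes diluted from 10–20 mM DMSO stocks, reference Pt(II) drug from 2 mM PBS stock. MTT 0.8 mg/mL, 4 h; formazan dissolved in DMSO/10% pH 10.5 glycine buffer; A570. Viability normalized to Pt-free wells; IC50 extrapolated from curves. ≥3 independent experiments in triplicate.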

[4] = system: human normal lung fibroblasts (MRC-5) cells; test: MTT cytotoxicity assay in MRC-5 cells; type: cell-based; conditions: for IC50 / cytotoxicity relative to cisplatin: MRC-5 cells; for IC50: MTT assay, 72-h exposure, mean ± SD of at least three experiments; for factor less cytotoxic in the healthy cells compared to the cancerous cells: MRC-5 vs. A549 IC50
In short: as §1

[5] = Cyclic voltammetry in aqueous solution; type: physicochemical; conditions: value in parentheses, this work (Figure S3)

Structure (SMILES) | peak potential [1] [mV] | Ep, V vs. Ag/AgCl (peak reduction potential) [1] [V] | Ep, V vs. Ag/AgCl (peak reduction potential) [2] [V] | reduction peak potential [2] [mV] | IC50 [3] [µM] | IC50 [4] [µM] | cytotoxicity relative to cisplatin [4] | factor less cytotoxic in the healthy cells compared to the cancerous cells [4] | Ep, V vs. Ag/AgCl (peak reduction potential) [5] [V]
[NH2][Pt]([NH2])([Cl])([Cl])([Cl])[Cl] [Compound 3, cis-[Pt(NH3)2Cl4], reference compound] | −260 | −0.26 | −0.45 | −454 |  |  |  |  | 
CC(=O)[O][Pt]([NH2])([NH2])([Cl])([Cl])[O]C(C)=O [Compound 1, c,c,t-[Pt(NH3)2Cl2(O2CCH3)2], reference compound] | −635 | −0.64 | −0.72 | −722 |  |  |  |  | 
[NH2][Pt]([NH2])([Cl])([Cl])([O]C(=O)Nc1cccc2ccccc12)[O]C(=O)Nc1cccc2ccccc12 [Compound 11] |  |  | −0.63 | −625 | 4.3 ± 1.5 | 4.8 ± 0.3 |  |  | 
COc1ccc(NC(=O)[O][Pt]([NH2])([NH2])([Cl])([Cl])[O]C(=O)Nc2ccc(OC)cc2)cc1 [Compound 9] |  |  | −0.72 |  | 5.3 ± 2.5 | 9.3 ± 3.2 |  |  | 
N.N.[Cl][Pt][Cl] [cisplatin, cis-diamminedichloroplatinum(II), reference compound] |  |  |  |  | 7 ± 2.6 | 4.3 ± 1.3 |  |  | 
[NH2][Pt]([NH2])([Cl])([Cl])([O]C(=O)NC1CCCC1)[O]C(=O)NC1CCCC1 [Compound 5] |  |  | −0.85 |  | 0.6 ± 0.3 | 2.3 ± 0.7 | more toxic | ~2 | 
CC(C)(C)NC(=O)[O][Pt]([NH2])([NH2])([Cl])([Cl])[O]C(=O)NC(C)(C)C [Compound 4] |  |  | −0.85 |  | 1 ± 0.3 | 2.8 ± 0.8 | more toxic | ~2 | 
[NH2][Pt]([NH2])([Cl])([Cl])([O]C(=O)C(F)(F)F)[O]C(=O)C(F)(F)F [Compound 2, c,c,t-[Pt(NH3)2Cl2(O2CCF3)2]] |  |  | −0.35 | −345 |  |  |  |  | 0.01
[NH2][Pt]([NH2])([OH])([OH])([Cl])[Cl] [c,c,t-[Pt(NH3)2Cl2(OH)2]] | −880 |  |  |  |  |  |  |  | 
